Most compounds without a hit are left out; they make up all but 3.1% or so of the library.
GalR3 antagonist – blocks the human galanin receptor 3; inhibition, % at 3 µM; actives 0.44% (n = 360,000); O60755; HEK293 GalR3-CNG cAMP membrane potential fluorescence; galR3 body fused to GalR1 C-terminus; AID 651719;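 active means inhibition above the screen-wide average plus 3 SD, cut at about 13% in these data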;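 further: forskolin and galanin both at EC90 stimulate the cells; cAMP rise reported by CNG channel membrane potential dye signal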
Target sequence (O60755 1-299 limits assumed): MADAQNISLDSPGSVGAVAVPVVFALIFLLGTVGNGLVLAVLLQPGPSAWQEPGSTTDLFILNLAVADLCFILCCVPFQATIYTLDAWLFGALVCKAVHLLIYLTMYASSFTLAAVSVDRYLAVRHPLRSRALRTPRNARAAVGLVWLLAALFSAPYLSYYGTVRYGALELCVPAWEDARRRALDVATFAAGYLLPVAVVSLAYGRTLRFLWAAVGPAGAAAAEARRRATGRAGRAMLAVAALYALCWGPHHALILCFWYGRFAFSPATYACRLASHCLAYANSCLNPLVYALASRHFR
CHO parental Ca – counter-screen for OX1R antagonists: effect in parental CHO cells. parental CHO-K1, ATP-induced calcium, Fluo-8 fluorescence. actives 0.63% (n = 330,000). inhibition, % at 5.6 µM. AID 463079;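 active means inhibition above that plate's mean sample inhibition plus 3 SD, cut at about 26% in these data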
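Assay system: parental CHO cells; Read-out basis: percent inhibition of ATP-evoked calcium rise, normalized to controls; Benchmarks: ATP and no-ATP DMSO wells; Compound dosing: single nominal dose of 5.6 µM per compound; Signal: Fluo-8 calcium dye fluorescence; Also added: ATP as calcium-mobilizing challenge; Repeats: singlicate.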
GPR7 antag – antagonists of human GPR7 (neuropeptides B/W receptor 1); P48145; GPR7-expressing cells, fluorescence antagonist assay; inhibition, % at 4.4 µM; actives 1.1% (n = 290,000); AID 1861; in the data active means inhibition above about 16%, passing the limit was not always enough;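 further: cells stimulated with the agonist NPW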
Target sequence (P48145 whole entry, looked up): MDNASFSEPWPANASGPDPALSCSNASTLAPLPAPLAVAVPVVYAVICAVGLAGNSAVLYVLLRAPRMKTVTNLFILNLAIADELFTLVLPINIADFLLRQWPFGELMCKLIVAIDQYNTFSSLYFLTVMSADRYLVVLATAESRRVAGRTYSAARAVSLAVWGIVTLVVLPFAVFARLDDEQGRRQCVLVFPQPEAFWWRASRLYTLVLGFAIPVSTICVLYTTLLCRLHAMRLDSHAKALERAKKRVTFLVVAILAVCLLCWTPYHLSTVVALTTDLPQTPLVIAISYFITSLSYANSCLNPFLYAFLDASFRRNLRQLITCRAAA
OX1R antag-1 – antagonists of human orexin 1 receptor; O43613; CHO/OX1R cells, Fluo-8 calcium fluorescence, orexin A; inhibition, % at 5 µM; actives 0.43% (n = 330,000);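 active means inhibition above its plate's threshold, mean inhibition of all tested compounds on the plate plus 3 SD, cut at about 37% in these data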
OX1R antag-2 – blocks the human orexin 1 receptor. O43613. actives 1.8% (n = 330,000). AID 485270. OX1R-expressing cells, FRET antagonist read-out. inhibition, % at 6.6 µM; in the data active means inhibition mostly above about 38%, no sharp cut-off; inactive means mostly below about 40%
OX1R Fluo8 conf – OX1R (human) antagonism, confirmed. inhibition, % at 5 µM. actives 38% (n = 1,100). shares compounds with OX1R antag-1. CHO/OX1R cells, orexin A calcium Fluo-8 fluorescence; in the data active means inhibition above about 29%
CHO Ca counter – counter-screen: parental CHO calcium response change, triplicate; inhibition, % at 5.6 µM; shares compounds with OX1R antag-1; actives 9.3% (n = 1,100); parental CHO-K1, ATP-induced calcium, Fluo-8 fluorescence; AID 492965;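 active means inhibition above a per-plate limit, the mean inhibition of that plate's test compounds plus 3 SD, cut at about 25% in these data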
A number is an active result; i = inactive; nt = no result given.

SMILES | GalR3 antagonist | CHO parental Ca | GPR7 antag | OX1R antag-1 | OX1R antag-2 | OX1R Fluo8 conf | CHO Ca counter
Cc1cccc2sc(NC(=O)CCNS(=O)(=O)c3cccs3)nc12 | i | i | i | i | i | i | i
O=C(CCCOc1ccccc1)Nc1ccc(Cl)c(S(=O)(=O)N2CCOCC2)c1 | i | i | nt | i | i | i | i
CSCC(=O)N1CCCC(CNC(=O)c2ccccc2Cl)C1 (configuration not stated) | i | i | i | i | i | i | i
Cc1ccccc1NS(=O)(=O)c1ccc(C(=O)NN2CCCCC2)cc1 | i | i | i | i | i | nt | nt
Cc1ncc(CO)c2c1Oc1nc(-c3ccccc3F)nc(SCC(=O)N(C)c3ccccc3)c1C2 | nt | i | i | i | i | i | i
Cc1c(C(=O)Nc2ccc(S(=O)(=O)N(C)C3CCN(C)CC3)cc2)oc2c(Cl)cccc12 | i | i | nt | 43 | i | i | i
O=C(Cn1ncc(Cl)c(Cl)c1=O)c1ccc(Cl)cc1 | i | i | i | i | i | 43 | 31
CC1C(=O)CC2C3(C)CCC2(C(C)C(=O)O)C(=O)C13 (configuration not stated) | i | nt | nt | nt | nt | nt | nt
COC(=O)/C(C#N)=C/c1c[nH]c2ccccc12 | i | i | i | i | i | nt | nt
CN(c1ccccc1)S(=O)(=O)c1cccc(NC(=O)Cc2n[nH]c(=O)c3ccccc23)c1 | i | i | nt | i | i | i | i
COc1cccc(C(CC2=CCCCC2)NC(=O)C(F)(F)F)c1 (configuration not stated) | i | nt | nt | nt | nt | nt | nt
CN(C)C(=O)C(=O)c1c(-c2ccccc2)cc2ccccn12 | i | i | i | i | i | nt | nt
Cc1cc(C)c(NC(=O)COC(=O)c2ccc([N+](=O)[O-])s2)c(C)c1 | i | i | i | i | i | nt | nt
CCCCNc1cccc2c1S(=O)(=O)N[C@H](CC(C)C)CO2 | i | nt | nt | nt | nt | nt | nt
CCCC(c1nnnn1Cc1ccco1)N1CCN(c2ccccc2)CC1 (configuration not stated) | i | i | i | i | i | nt | nt
O=C(O)c1ccc(N2C(=O)CC(SC(=NCc3ccc4c(c3)OCO4)Nc3ccc(F)cc3)C2=O)cc1 (configuration not stated) | i | i | i | i | i | 30.9 | i
C=C(C)COc1ccc(-c2[nH]ncc2-c2ccccc2OC)c(O)c1 | i | i | i | i | i | i | i
COc1cc(CNC(C)c2ccccc2)cc(Br)c1OCc1ccccc1 (configuration not stated) | i | i | i | 45.6 | i | i | i
CC1(C)CC(N2CCN(c3ccccc3)CC2)=CC(=[N+]2CCCC2)C1 | i | i | i | i | i | nt | nt
CCOC(=O)Cn1c2ccccc2c2nc3ccccc3nc21 | i | i | i | i | i | nt | nt
O=c1nc(-c2ccccc2)c(-c2ccccc2)n[nH]1 | i | nt | i | nt | nt | nt | nt
Cc1cccc2sc(N3CCN(C(=O)c4cccs4)CC3)nc12 | i | i | nt | i | i | nt | nt
Cc1cccc(C)c1NC(=O)C(C)NCc1cccs1 (configuration not stated) | i | nt | nt | nt | nt | nt | nt
O=C(NCCN1C(=O)S/C(=C\c2ccccc2)C1=O)c1cc(S(=O)(=O)N2CCOCC2)c(Cl)cc1Cl | i | i | i | i | i | 58.7 | i
C[C@@H]1CN([C@@H](C)CO)C(=O)CCCn2nncc2CO[C@H]1CN(C)C(=O)Nc1ccc(N2CCN(C)CC2)cc1 | i | nt | nt | nt | nt | nt | nt
SMILES | GalR3 antagonist | CHO parental Ca | GPR7 antag | OX1R antag-1 | OX1R antag-2 | OX1R Fluo8 conf | CHO Ca counter
CCCCn1c(N)c(N(CCOC)C(=O)COC(=O)COc2ccccc2C#N)c(=O)[nH]c1=O | i | i | nt | i | i | nt | nt
Cc1ccc2nc(NC(=O)CCNS(=O)(=O)c3cccs3)sc2c1 | i | i | i | i | i | nt | nt
CCOC(=O)N1CCN(C(=O)c2ccccc2N(Cc2ccccc2)S(=O)(=O)c2ccccc2)CC1 | i | i | i | i | i | nt | nt
CCOc1nc2c(c(=O)n(C)c(=O)n2C)n1Cc1ccccc1Cl | i | i | i | i | i | nt | nt
Cc1ccccc1-n1nnnc1SCc1csc(-c2ccccc2)n1 | i | i | i | i | i | i | i
COc1cccc(OC)c1OC(=O)c1ccccc1 | i | nt | nt | nt | nt | nt | nt
COC(=O)C1=C(C)N(C)C(=NCc2cccc(C(F)(F)F)c2)NC1c1ccc(Cl)cc1 (configuration not stated) | i | nt | nt | nt | nt | nt | nt
N#Cc1ccc(C(=O)N2CCC3CC2c2cc(-c4ccc(F)cc4)ccc23)cc1 (configuration not stated) | i | nt | nt | nt | nt | nt | nt
O=C(CN1c2ccccc2S(=O)(=O)c2ccccc21)NCc1ccc(F)cc1 | i | i | i | i | i | i | i
Cc1ccc2c(CC(=O)Nc3ccc4nc(N5CCOCC5)sc4c3)coc2c1 | i | nt | nt | nt | nt | nt | nt
O=C(Cc1ccccc1)n1nc(-c2ccco2)nc1SCc1ccccc1 | i | i | i | 40 | i | i | i
Cc1cccc(C2c3[nH]c4ccccc4c3CCN2C(=O)Cc2nc(-c3ccccc3)n[nH]2)n1 (configuration not stated) | i | i | i | i | i | i | i
CCOC(=O)c1[nH]c2c(c1C)C(=O)CC(c1ccco1)C2 (configuration not stated) | i | i | i | i | i | nt | nt
O=[N+]([O-])c1cc(C(F)(F)F)ccc1N1CCC(O)CC1 | i | i | i | i | i | nt | nt
Cc1cccc(NC(=O)CNC(=O)[C@@H](Cc2ccccc2)NC(=O)[C@H]2O[C@@H](n3ccc(N)nc3=O)[C@H](O)[C@@H]2O)c1C | i | nt | nt | nt | nt | nt | nt
CCCOc1ccc(/C=N/NC(=O)CN(c2ccc(OCC)cc2)S(C)(=O)=O)cc1 | i | i | i | i | i | nt | nt
Cc1ccc(-c2cc3nc(-c4ccccc4)cc(N4CCC5(CC4)OCCO5)n3n2)cc1 | i | i | i | i | i | 36 | i
COc1ccc(OC)c(NC(=O)c2cc3c(Cl)nc4ccccc4c3s2)c1 | i | i | i | i | i | nt | nt
COc1ccc2c(COC(=O)c3cccc(S(=O)(=O)NCC(C)C)c3)cc(=O)oc2c1 | i | i | i | 46 | i | 42 | i
O=[N+]([O-])c1ccc(/C=N\NS(=O)(=O)c2ccc(F)cc2)o1 | i | i | i | i | i | i | i
CCc1ccc(-c2n[nH]nc2C2=CC(=O)C[C@H](c3ccc(F)cc3)C2)cc1 | i | nt | nt | nt | nt | nt | nt
Cc1ccc(NC(=S)N(CCN(C)C)Cc2cc3cccc(C)c3[nH]c2=O)cc1 | i | i | i | i | i | nt | nt
Cc1cc(C)c(S(=O)(=O)c2ccccc2C)c(Cl)n1 | i | i | i | i | i | nt | nt
C=CCNc1nc(N(c2ccccc2)c2ccccc2)nc(-n2ccnc2)n1 | i | i | i | i | i | 87.9 | i
Fc1cccc(Cc2c(-c3cccc(Cl)c3)nc3c(Cl)cc(C(F)(F)F)cn23)c1 | i | nt | nt | nt | nt | nt | nt
C[C@@H](CSc1ccc(Br)cc1)CN1CC[C@H](NC(=O)OCc2ccccc2)CCC1=O | i | i | nt | 52.9 | i | i | i
CCCCOc1ccc(S(=O)(=O)Nc2cc(OC)ccc2OC)cc1 | i | i | i | 51 | i | i | i
O=C1C(O)=C(O)C(=O)c2ccccc21 | i | i | nt | i | i | nt | nt
Cc1ccc(C2CC2c2n[nH]c(=S)n2-c2cccc(C)c2)cc1 (configuration not stated) | i | i | i | i | i | nt | nt
COC(=O)c1cccc(NC(=O)NC(=O)c2ccccc2Cl)c1 | i | i | i | i | i | nt | nt

Source: PubChem
